{
  "source": "ChEMBL document CHEMBL1649316",
  "about": "“Using population pharmacokinetics to determine gentamicin dosing during extended daily diafiltration in critically ill patients with acute kidney injury” (Antimicrob Agents Chemother, 2010)",
  "format_in_all_cases": "ADME, organism-based",
  "key": {"[1]": {"test_system": "Homo sapiens", "assay": "Clearance in iv dosed critically ill patient with acute kidney injury during extended daily diafiltration", "details": "in vivo", "procedure,_shortened": "(§1)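 Patients were 14 critically ill adults with AKI on EDD-f, 28 doses in total. Gentamicin was given as a 30-min central venous infusion. Arterial plasma was sampled predose and at 15, 30, 60, 120, 180, 300, 480 and 600 min, plus samples between EDD-f sessions. Plasma levels were measured by Synchron LX assay (LOD 0.3 mg/liter). A two-compartment NONMEM model (FOCE with interaction) was fitted with EDD-f as a covariate.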"}, "[2]": {"test_system": "Homo sapiens", "assay": "AUC (0 to 24 hrs) in critically ill patient with acute kidney injury at 5 mg/kg, iv administered every 24 hrs", "design": "time < 24 hr, dose 5 mg/kg, route intravenous", "details": "in vivo", "procedure,_shortened": "(§2)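 Monte Carlo simulation in NONMEM from the final covariate population model. 1,000 simulated subjects per regimen, modelled on a person (70 kg, BMI 23.6 kg/m²). Weight-based doses were given at EDD-f start or 30 min, 1 h, 2 h or 4 h before a 10-h EDD-f session, every 24 h or every 48 h. Targets were Cmax and AUC0-24, assuming an MIC of 1 mg/liter.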"}, "[3]": {"test_system": "Homo sapiens", "assay": "AUC (0 to 24 hrs) in critically ill patient with acute kidney injury at 6 mg/kg, iv administered every 48 hrs", "design": "time < 24 hr, dose 6 mg/kg, route intravenous", "details": "in vivo", "procedure,_shortened": "as §2"}, "[4]": {"test_system": "Homo sapiens", "assay": "AUC (0 to 24 hrs) in critically ill patient with acute kidney injury at 4 mg/kg, iv administered as 30 mins infusion", "design": "time < 24 hr, dose 4 mg/kg, route intravenous", "details": "in vivo", "procedure,_shortened": "as §2"}, "[5]": {"test_system": "Homo sapiens", "assay": "Half life in iv dosed critically ill patient with acute kidney injury during extended daily diafiltration", "details": "in vivo", "procedure,_shortened": "as §1"}, "[6]": {"test_system": "Homo sapiens", "assay": "Cmax in critically ill patient with acute kidney injury at 4 mg/kg, iv administered as 30 mins infusion", "design": "dose 4 mg/kg, route intravenous", "details": "in vivo, 0.5 h", "procedure,_shortened": "as §2"}, "[7]": {"test_system": "Homo sapiens", "assay": "Cmax in critically ill patient with acute kidney injury at 5 mg/kg, iv administered as 1 hr infusion", "design": "dose 5 mg/kg, route intravenous", "details": "in vivo", "procedure,_shortened": "as §2"}, "[8]": {"test_system": "Homo sapiens", "assay": "Cmax in critically ill patient with acute kidney injury at 6 mg/kg, iv administered every 48 hrs", "design": "dose 6 mg/kg, route intravenous", "details": "in vivo", "procedure,_shortened": "as §2"}, "[9]": {"test_system": "Homo sapiens", "assay": "Half life in iv dosed critically ill patient with acute kidney injury", "details": "in vivo", "procedure,_shortened": "as §1"}, "[10]": {"test_system": "Homo sapiens", "assay": "Cmax in critically ill patient with acute kidney injury at 5 mg/kg, iv administered every 24 hrs", "design": "dose 5 mg/kg, route intravenous", "details": "in vivo", "procedure,_shortened": "as §2"}, "[11]": {"test_system": "Homo sapiens", "assay": "AUC (0 to 24 hrs) in critically ill patient with acute kidney injury at 5 mg/kg, iv administered as 1 hr infusion", "design": "dose 5 mg/kg, route intravenous", "details": "in vivo", "procedure,_shortened": "as §2"}, "[12]": {"test_system": "Homo sapiens", "assay": "Clearance iv dosed in critically ill patient with acute kidney injury", "details": "in vivo", "procedure,_shortened": "as §1"}},
  "data": [
    {"sequence": "GENTAMICIN", "values": [
      {"measurement": "CL", "setting": "[1]", "result": 2.54, "unit": "L/h"},
      {"measurement": "AUC", "setting": "[2]", "result": 135700, "unit": "ng·h/mL"},
      {"measurement": "AUC", "setting": "[3]", "result": 88700, "unit": "ng·h/mL"},
      {"measurement": "AUC", "setting": "[4]", "result": 70000, "unit": "ng·h/mL"},
      {"measurement": "t1/2", "setting": "[5]", "result": 13.8, "unit": "h"},
      {"measurement": "AUC", "setting": "[6]", "result": 70000, "unit": "ng·h/mL"},
      {"measurement": "Cmax", "setting": "[7]", "result": "> 10000", "unit": "ng/mL"},
      {"measurement": "Cmax", "setting": "[8]", "result": "> 10000", "unit": "ng/mL"},
      {"measurement": "t1/2", "setting": "[9]", "result": 153.4, "unit": "h"},
      {"measurement": "Cmax", "setting": "[10]", "result": "> 10000", "unit": "ng/mL"},
      {"measurement": "Cmax", "setting": "[11]", "result": "> 10000", "unit": "ng/mL"},
      {"measurement": "CL", "setting": "[12]", "result": 0.23, "unit": "L/h"}
    ]}
  ]
}
